The values that follow come from ChEMBL document CHEMBL3608286, “Azaphilone and Diphenyl Ether Derivatives from a Gorgonian-Derived Strain of the Fungus Penicillium pinophilum” (J Nat Prod, 2015).

Experiment [1] concerns Amphibalanus amphitrite. The experiment in a line: Antifouling activity against larval settlements of Balanus amphitrite Darwin cyprids. It counts as functional, organism-based. Summed up: (§1)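 Barnacle cyprid larvae tested for inhibition of settlement, following a procedure from earlier literature. SeaNine 211 served as the positive control. EC50 was taken for settlement inhibition and LC50 for larval toxicity, with LC50/EC50 as the ratio.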

The subject of experiment [2] is Amphibalanus amphitrite. Kind of experiment: Selectivity index, ratio of CC50 for Balanus amphitrite Darwin cyprids to EC50 for antifouling activity against larval settlements of Balanus amphitrite Darwin cyprids. Summed up: as §1
The subject of experiment [3] is HeLa. Kind of experiment: Cytotoxicity against human HeLa cells by neutral red method. It counts as functional, cell-based. Put shortly: (§2)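 Human cancer cell lines (HeLa, Hep-2, RD) assayed by Neutral Red uptake, giving IC50. Adriamycin was the positive control.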
Experiment [4] in a line: Cytotoxicity against human Hep2 cells by neutral red method. It counts as functional, cell-based. As to conditions: HEp-2; call rule not given here. Summed up: as §2
The test system of experiment [5] is RD. Kind of experiment: Cytotoxicity against human RD cells by neutral red method. It counts as functional, cell-based. Summed up:
as §2

Setting [6] is: Amphibalanus amphitrite, Darwin, read-out: EC50.

≈ marks a conversion by molar mass, not a printed value.

The EC50 is the midpoint of the concentration-response curve. As a reminder, the IC50 is the midpoint of a concentration-inhibition curve.

With `CCCCCCCCn1sc(Cl)c(Cl)c1=O`, in experiment [1] (setting [6]), the EC50 was 1.2 µg/mL (≈ 4.25 µM). For the same molecule, the “Ratio CC50/EC50” value in experiment [2] worked out at 20.3.
The like results for `COc1c([C@H](CC(C)C)OC(C)=O)ccc2c1C(=O)OCc1cc(C)cc(O)c1O2` were, in that order, 10 µg/mL (≈ 24.1 µM) and over 50.
Regarding `C/C=C/C1=CC2=CC(=O)[C@@](C)(OC(=O)c3c(C)cc(O)cc3O)C(=O)C2=CO1`, the half-maximal effective concentration (EC50) entry in experiment [1] is given as “Not Active”.
Take `Cc1cc(O)cc(O)c1C(=O)O[C@]1(C)C(=O)C=C2C=C(/C=C/C(=O)O)OC=C2C1=O`: the EC50 entry in experiment [1] was “Not Active”.
Take `C/C=C/C1=CC2=CC(=O)[C@@](C)(O)[C@@H](OC(=O)c3c(C)cc(O)cc3O)[C@@H]2CO1`: the EC50 result in experiment [1] was “Not Active”.
With `Cc1cc(O)cc(O)c1C(=O)O[C@]1(C)C(=O)C2=C(C=C(/C=C/C(=O)O)OC2)C[C@H]1O`, in experiment [1], the concentration giving a half-maximal response (EC50) result was “Not Active”.
As for `C/C=C/C1=CC2=CC(=O)[C@@](C)(O)[C@@H](OC(=O)c3c(C)cc(O)cc3O)C2=CO1`, the half-maximal effective concentration (EC50) result in experiment [1] was “Not Active”.
`Cc1cc(O)cc(O)c1C(=O)O[C@]1(C)C(=O)C=C2C=C(/C=C/CO)OC[C@H]2[C@@H]1O`: the concentration for a half-maximal effect (EC50) result in experiment [1] is “Not Active”.
In the case of `Cc1cc(O)cc(O)c1C(=O)O[C@H]1[C@@H]2COC(CC(C)O)=CC2=CC(=O)[C@@]1(C)O` (some centres undefined), in experiment [1], the EC50 entry was “Not Active”.
With `Cc1cc(O)cc(O)c1C(=O)O[C@]1(C)C(=O)C=C2C=C(/C=C/CO)OC=C2C1=O`, in experiment [1], the concentration for a half-maximal effect (EC50) entry is “Not Active”.
`COc1c([C@@H](O)CC(C)C)ccc2c1C(=O)OCc1cc(CO)cc(O)c1O2`: the IC50 in experiment [3] was 6.1 µM. In addition, the concentration giving a half-maximal response (EC50) in experiment [1] (setting [6]) turned out to be 6 µg/mL (≈ 15.4 µM). The “Ratio CC50/EC50” value in experiment [2] is reported as over 50.
Take `COc1c([C@@H](O)CC(C)(C)O)ccc2c1C(=O)OCc1cc(C)cc(O)c1O2`: in experiment [1] (setting [6]), the EC50 came out at 20 µg/mL (≈ 51.5 µM). In addition, the “Ratio CC50/EC50” value in experiment [2] is over 50.
Regarding `COc1cccc2c1C(=O)c1c(O)c3c(c(O)c1C2=O)C[C@@](O)(C(=O)CO)C[C@@H]3O[C@H]1C[C@H](N)[C@H](O)[C@H](C)O1` [DOXORUBICIN], the IC50 in experiment [4] is 1.5 µM; in experiment [5], 2 µM.
Turning to `COc1c([C@@H](O)CC(C)C)ccc2c1C(=O)OCc1cc(C)cc(O)c1O2` [PENICILLIDE], the concentration for half-maximal inhibition (IC50) in experiment [4] stood at 6.7 µM; in experiment [5], 7.8 µM. Moreover, the concentration giving a half-maximal response (EC50) in experiment [1] (setting [6]) was 2.6 µg/mL (≈ 6.98 µM). Besides, in experiment [2], the “Ratio CC50/EC50” value is over 50.
Regarding `Cc1cc(O)cc(O)c1C(=O)O[C@H]1[C@@H]2COC(/C=C/CO)=CC2=CC(=O)[C@@]1(C)O` [PINOPHILIN B], the half-maximal effective concentration (EC50) entry in experiment [1] was “Not Active”.
